Test results: PMC6412122 (Nucleic Acids Research, 2019)

Molecular target: T1, HNA polymerase T6G12_I521L (Thermococcus gorgonarius, UniProt P56689, A485L/A681S/D141A/D669Q/E143A/E609K/E664Q/E730G/I521L/I610M/K659Q/K671H/K674R/L704P/Q665P/R668K/T676R/V589A/V93Q)
T1 sequence (P56689 1-773 V93Q/D141A/E143A/A485L/I521L/V589A/E609K/I610M/K659Q/E664Q/Q665P/R668K/D669Q/K671H/K674R/T676R/A681S/L704P/E730G): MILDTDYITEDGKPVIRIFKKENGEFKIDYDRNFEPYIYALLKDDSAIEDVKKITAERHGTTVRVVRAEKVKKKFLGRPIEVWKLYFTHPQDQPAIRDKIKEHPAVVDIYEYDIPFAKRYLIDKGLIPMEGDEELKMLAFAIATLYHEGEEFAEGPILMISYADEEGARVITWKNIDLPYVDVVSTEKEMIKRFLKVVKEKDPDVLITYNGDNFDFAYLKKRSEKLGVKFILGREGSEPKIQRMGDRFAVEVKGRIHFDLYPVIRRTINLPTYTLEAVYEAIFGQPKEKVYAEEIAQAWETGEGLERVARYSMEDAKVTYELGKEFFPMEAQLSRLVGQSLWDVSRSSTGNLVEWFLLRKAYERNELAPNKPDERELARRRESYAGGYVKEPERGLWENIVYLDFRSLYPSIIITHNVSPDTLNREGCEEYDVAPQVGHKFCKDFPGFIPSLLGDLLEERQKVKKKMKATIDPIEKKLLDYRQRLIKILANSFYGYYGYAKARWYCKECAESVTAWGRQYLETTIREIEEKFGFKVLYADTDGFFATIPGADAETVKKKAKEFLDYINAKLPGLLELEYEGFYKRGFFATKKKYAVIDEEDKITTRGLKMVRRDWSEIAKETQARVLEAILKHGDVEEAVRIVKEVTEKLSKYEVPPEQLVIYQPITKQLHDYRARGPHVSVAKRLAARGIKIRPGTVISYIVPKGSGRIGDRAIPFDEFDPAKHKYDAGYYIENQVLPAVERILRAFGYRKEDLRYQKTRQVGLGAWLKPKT
Type: biochemical
Conditions: global fitting, k3 fitted; duplex P2T3, 50°C
Outline: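 Quench-flow at 50 °C: enzyme with P2T3 in 2× Thermopol mixed with nucleotide plus MgSO4 (1 mM extra Mg2+ final). Nucleotide 1.6–100 µM, 4–5 levels; ageing 5 ms–60 s. Quenched with 0.3 M EDTA; 18% denaturing PAGE; duplicates. Active enzyme level set by active-site titration (50 ms dTTP pulse, quadratic fit). Global Matlab least-squares fit; k3 refitted fixed at 0.01 or 0.02 s−1; SD from covariance matrix.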

k2 = kpol: 0.62 ± 0.13 s⁻¹ | k3: 0.028 ± 0.002 s⁻¹
SMILES: Cc1cn([C@@H]2CO[C@H](COP(=O)(O)OP(=O)(O)OP(=O)(O)O)[C@@H](O)C2)c(=O)[nH]c1=O [hTTP]
